{"source": "ChEMBL document CHEMBL3808369", "about": "“Identification of Cyproheptadine as an Inhibitor of SET Domain Containing Lysine Methyltransferase 7/9 (Set7/9) That Regulates Estrogen-Dependent Transcription” (J Med Chem, 2016)", "key": {"[1]": {"biological_target": "T1, Histone-lysine N-methyltransferase SETD7 (Homo sapiens, UniProt Q8WTS6)", "T1 sequence (Q8WTS6 whole entry)": "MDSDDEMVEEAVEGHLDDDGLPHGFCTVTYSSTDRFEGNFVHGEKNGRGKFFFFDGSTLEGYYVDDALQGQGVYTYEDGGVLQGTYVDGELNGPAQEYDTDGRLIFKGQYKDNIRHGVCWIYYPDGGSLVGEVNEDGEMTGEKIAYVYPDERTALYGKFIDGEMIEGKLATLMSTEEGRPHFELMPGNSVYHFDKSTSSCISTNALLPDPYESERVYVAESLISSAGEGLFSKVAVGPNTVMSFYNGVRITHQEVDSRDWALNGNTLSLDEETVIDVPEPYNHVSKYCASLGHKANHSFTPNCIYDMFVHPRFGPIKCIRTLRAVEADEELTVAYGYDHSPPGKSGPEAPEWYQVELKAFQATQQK", "assay": "Inhibition of recombinant Set7/9 (unknown origin) expressed in Escherichia coli BL21 (DE3) using biotinylated histone H3-derived peptide/SAM as substrate by alphaLISA"}, "[2]": {"biological_target": "T2, Histone-lysine N-methyltransferase SETD7 (Homo sapiens) (UniProt Q8WTS6)", "T2 sequence (whole entry)": "T1 sequence (Q8WTS6 whole entry)", "assay": "Inhibition of recombinant his-tagged Set7/9 (unknown origin) expressed in Escherichia coli BL21 (DE3) using GST-fused histone H3 (1 to 57 residues) as substrate preincubated for 1 hr followed by substrate addition measured after 1 hr by Western blot analysis", "in_short": "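His-Set7/9 (0.2 μg/μL) preincubated with or without inhibitor in HMT buffer for 1 h. Then 1 mM SAM and 0.01 μg/μL GST-histone H3 (1−57) were added and incubated 1 h at 37 °C. Reactions were stopped in SDS loading buffer and immunoblotted with an anti-H3K4me1 antibody.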"}, "[3]": {"biological_target": "T2, Histone-lysine N-methyltransferase SETD7 (Homo sapiens)", "assay": "Inhibition of Set7/9 in human MCF7 cells assessed as suppression of beta-estradiol-induced ERE promoter activation at 14 to 43 uM preincubated for 18 hrs followed by beta-estradiol addition measured after 24 hrs by luciferase reporter gene assay", "format": "cell-based", "in_short": "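MCF7 cells held in estrogen-free medium (phenol red-free RPMI, 10% charcoal-stripped FBS) for 3 days. Cells were then transfected with a 3×ERE firefly luciferase reporter plus a TK-Renilla control. Drug added 6 h later; after 18 h, ±10 nM β-estradiol for 24 h. Firefly signal normalised to Renilla, expressed as fold over unstimulated cells. Four independent assays.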"}, "[4]": {"biological_target": "T2, Histone-lysine N-methyltransferase SETD7 (Homo sapiens)", "assay": "Inhibition of Set7/9 in human MCF7 cells assessed as suppression of beta-estradiol-induced cell viability incubated for 4 days by haemocytometer", "format": "cell-based", "in_short": "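MCF7 cells (1.5 × 10^4 per well) switched to estrogen-free medium after 24 h. Drug added with or without 10 nM β-estradiol, 4 days' incubation. Cells counted by hemocytometer. Four independent assays.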"}, "MCF7 [5]": {"test_system": "MCF7", "assay": "Antitumor activity against Fucci introduced human MCF7 cells xenografted in Balb/c-nu/nu mouse at 20 mg/kg, ip qd administered as continuous dose for 8 days measured every 3 to 4 days until day 15", "format": "functional, organism-based", "in_short": "(§1)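 Female Balb/C-nu/nu mice, 7 weeks old, each inoculated with about 2 × 10^7 Fucci-MCF7 cells in the mammary gland. Dosing started when tumors reached about 100 mm3, 13 days after inoculation. 20 mg/kg given ip once daily, days 1–8, in saline with 10% ethanol; a vehicle group ran alongside. Caliper tumor volume (a2b)/2 and body weight were recorded every 3 or 4 days to day 15. Six mice per group, mean ± SE.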"}, "Mus musculus": {"test_system": "Mus musculus", "assay": "Effect on body weight in Balb/c-nu/nu mouse xenografted with Fucci introduced human MCF7 cells at 20 mg/kg, ip qd administered as continuous dose for 8 days measured every 3 to 4 days until day 15", "format": "ADME, organism-based", "conditions": "in vivo", "in_short": "as §1"}, "[6]": {"biological_target": "T2, Histone-lysine N-methyltransferase SETD7 (Homo sapiens)", "assay": "Inhibition of Set7/9 in human MCF7 cells assessed as reduction of ERalpha expression after 48 hrs by immunoblotting analysis", "format": "cell-based", "in_short": "(§2)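 MCF7 cells (1 × 10^5 per well) treated either with a concentration series for 48 h or with 43 μM over a time course. RIPA-sonicated lysates were immunoblotted for ERα with enhanced chemiluminescence readout.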"}, "[7]": {"biological_target": "T2, Histone-lysine N-methyltransferase SETD7 (Homo sapiens)", "assay": "Inhibition of Set7/9 in human MCF7 cells assessed as reduction of ERalpha expression at 43 uM by immunoblotting analysis", "format": "cell-based", "conditions": "TDE = time-dependent effect", "in_short": "as §2"}, "MCF7 [8]": {"test_system": "MCF7", "assay": "Effect on ERalpha mRNA expression in human MCF7 cells at 4.3 to 43 uM after 48 hrs by RT-PCR analysis", "format": "functional, cell-based", "in_short": "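MCF7 cells were treated with or without compound for 48 h. Total RNA was isolated with TRIzol. ERα and GAPDH mRNA levels were measured by semiquantitative RT-PCR.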"}, "[9]": {"biological_target": "T2, Histone-lysine N-methyltransferase SETD7 (Homo sapiens)", "assay": "Non competitive inhibition of recombinant Set7/9 (unknown origin) expressed in Escherichia coli BL21 (DE3) using Ac-KRSK-MCA peptide as substrate and varying SAM preincubated for 1 hr followed by substrate addition measured after 15 mins by Lineweaver-Burk plot analysis", "in_short": "(§3)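 His6-tagged Set7/9 purified by Ni2+ affinity from E. coli BL21(DE3) after induction with 0.1 mM IPTG at 18 °C for 24 h. Kinetics were run in a fluorogenic HMT assay using Ac-KRSK-MCA peptide, with either SAM or peptide concentration varied. Initial velocities were analysed by Lineweaver–Burk plot, four independent assays.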"}, "[10]": {"biological_target": "T2, Histone-lysine N-methyltransferase SETD7 (Homo sapiens)", "assay": "Competitive inhibition of recombinant Set7/9 (unknown origin) expressed in Escherichia coli BL21 (DE3) using varying Ac-KRSK-MCA peptide as substrate in presence of SAM preincubated for 1 hr followed by substrate addition measured after 15 mins by Lineweaver-Burk plot analysis", "in_short": "as §3"}, "[11]": {"biological_target": "T1, Histone-lysine N-methyltransferase SETD7", "assay": "Inhibition of recombinant Set7/9 (unknown origin) expressed in Escherichia coli BL21 (DE3) using Ac-KRSK-MCA peptide/SAM as substrate preincubated for 1 hr followed by substrate addition measured after 15 mins by Dixon plot analysis", "in_short": "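Fluorogenic HMT kinetics used recombinant His-Set7/9 expressed in E. coli BL21(DE3) (IPTG 0.1 mM, 18 °C, 24 h) and purified on Ni2+ affinity. The methyl acceptor was Ac-KRSK-MCA and the cofactor was SAM. Ki was obtained from a Dixon plot of initial velocity versus inhibitor. Four independent assays, SD.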"}, "[12]": {"biological_target": "T3, N-lysine methyltransferase KMT5A (Homo sapiens) (UniProt Q9NQR1)", "T3 sequence (whole entry)": "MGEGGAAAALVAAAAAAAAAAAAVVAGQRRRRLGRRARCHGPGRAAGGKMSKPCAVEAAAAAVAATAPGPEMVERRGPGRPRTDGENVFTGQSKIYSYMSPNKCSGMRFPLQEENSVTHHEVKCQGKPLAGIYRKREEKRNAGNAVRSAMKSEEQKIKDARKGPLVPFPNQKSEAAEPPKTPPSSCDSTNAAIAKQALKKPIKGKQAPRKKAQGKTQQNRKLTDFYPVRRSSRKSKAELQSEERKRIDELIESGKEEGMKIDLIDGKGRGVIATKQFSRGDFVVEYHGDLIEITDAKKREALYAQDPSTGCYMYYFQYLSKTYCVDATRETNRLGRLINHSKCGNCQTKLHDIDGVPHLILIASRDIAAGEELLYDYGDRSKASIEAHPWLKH", "assay": "Inhibition of Set8 (unknown origin) by AlphaELISA"}}, "note": "Calls of active or inactive are those of the source. The rule behind the calls is not given here."}
{"smiles": "CN1CCC(=C2c3ccccc3C=Cc3ccccc32)CC1", "note": "[CYPROHEPTADINE]", "values": [{"measurement": "IC50", "setting": "[1]", "result": 1, "unit": "µM"}, {"measurement": "inhibition", "setting": "[2]", "result": "Active"}, {"measurement": "inhibition", "setting": "[3]", "result": "Active"}, {"measurement": "inhibition", "setting": "[4]", "result": "Dose-dependent effect"}, {"measurement": "TGI", "setting": "MCF7 [5]", "result": "Active"}, {"measurement": "Activity", "setting": "Mus musculus", "result": "Non-toxic"}, {"measurement": "inhibition", "setting": "[6]", "result": "Dose-dependent effect"}, {"measurement": "inhibition", "setting": "[7]", "result": "tde"}, {"measurement": "Activity", "setting": "MCF7 [8]", "result": "inactive"}, {"measurement": "inhibition", "setting": "[9]", "result": "Active"}, {"measurement": "inhibition", "setting": "[10]", "result": "Active"}, {"measurement": "Ki", "setting": "[11]", "result": 15, "unit": "µM"}, {"measurement": "inhibition", "setting": "[12]", "result": "Active"}]}
